In publication PMC12177174 (iScience, 2025):
Values joined by “and” are separate entries in the source; they are usually repeats but may differ in a detail not shown here. Equal values may be shown once.

How the values were obtained:
Assay type in all cases: in vivo, homo sapiens
[1] = Phase 1 Part 1
How it was run: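 Healthy adults were randomized to one oral dose of test compound (7, 20 or 40 mg; 6 active, 2 placebo per cohort), with a sentinel pair per cohort. Participants stayed in the unit ≥72 h post-dose, with follow-up at 6 ± 1 day. Adverse events were graded by CTCAE, and relatedness was assessed by the investigator. Placebo participants were pooled across cohorts.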

[2] = system: AXIN2 mRNA; test: Target engagement: AXIN2 mRNA; details: skin
How it was run: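 Hair follicles (2 mm micropunch) and skin biopsies (4 mm) were taken from the lower back of the head on day −1 and on day 16, 8 ± 2 h after the last of 14 consecutive once-daily doses. AXIN2 mRNA was measured by qRT-PCR and normalized to the geometric mean of HPRT1, IPO8 and POLR2A. Fold change from baseline was calculated by 2^−ΔΔCt, versus 8 pooled placebo participants.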

[3] = system: Wnt16; test: Serum high-throughput proteomics; details: study day 16
[4] = Pharmacokinetics Part 1, single oral dose, plasma and urine
How it was run: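 Healthy adults (men and women of non-child-bearing potential) got one oral dose of test compound (7, 20 or 40 mg; 6 per cohort) or placebo. Plasma was sampled pre-dose, at 15 and 30 min, and at 1–48 h (72 h at 40 mg only). Urine was collected over 0–72 h intervals. Analysis was LC-MS/MS after protein precipitation (plasma 1.00–6000 nmol/L). t½ = ln(2)/λz. Dose proportionality was assessed graphically and by power model.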

[5] = Pharmacokinetics Part 2, once daily oral dosing, plasma and urine
How it was run: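 Oral test compound or placebo was given once each morning at 5, 15 or 20 mg on day 1 and days 3–16. Plasma was sampled over 48 h after the day 1 dose and after the day 16 dose, with troughs pre-dose on days 4, 5, 6, 9 and 12. Urine was collected in intervals on days 1 and 16. Quantitation was by LC-MS/MS after protein precipitation.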

In the case of Cc1cc(-c2nccc3c2ccn3CC(=O)Nc2ccc(-c3cnccn3)cn2)ccn1 [AZD5055], the “Participants with a grade 2 TEAE of nsVT” value ([1]; Part 1, 20 mg) is reported as “One”, the “Participants with at least one TEAE” value ([1]; Part 1, 20 mg) is reported as 1 (16.7%) n (%) and the “Participants with at least one TEAE” value ([1]; Part 1, 40 mg) is reported as 1 (16.7%) n (%). The “Any TEAEs possibly related to the IMP (as assessed by investigator)” value ([1]; Part 1 SAD pooled, N=18) was 3 (16.7%) n (%), the Abdominal pain upper ([1]; Part 1 SAD pooled, n=18) was 1 (5.6) n (%) and the Application site scab ([1]; Part 1 SAD pooled, n=18) was 1 (5.6) n (%). The Cardiac disorders ([1]; Part 1 SAD pooled, n=18) was 1 (5.6) n (%), the Coronavirus infection ([1]; Part 1 SAD pooled, n=18) was 0 n (%) and the Cough ([1]; Part 1 SAD pooled, n=18) was 0 n (%). The Dermatitis contact ([1]; Part 1 SAD pooled, n=18) was 0 n (%), the Dizziness ([1]; Part 1 SAD pooled, n=18) was 1 (5.6) n (%) and the Dysgeusia ([1]; Part 1 SAD pooled, n=18) was 0 n (%). For the same compound, the Epistaxis ([1]; Part 1 SAD pooled, n=18) was 0 n (%), the Erythema ([1]; Part 1 SAD pooled, n=18) was 0 n (%) and the Folliculitis ([1]; Part 1 SAD pooled, n=18) was 0 n (%). The Gastrointestinal disorders ([1]; Part 1 SAD pooled, n=18) was 1 (5.6) n (%), the “General disorders and administration site conditions” value ([1]; Part 1 SAD pooled, n=18) was 2 (11.1) n (%) and the Headache ([1]; Part 1 SAD pooled, n=18) was 0 n (%). For the same compound, the Infections and infestations ([1]; Part 1 SAD pooled, n=18) was 0 n (%), the “Injury, poisoning and procedural complications” value ([1]; Part 1 SAD pooled, n=18) was 0 n (%) and the Limb injury ([1]; Part 1 SAD pooled, n=18) was 0 n (%). The “Medical device site dermatitis” value ([1]; Part 1 SAD pooled, n=18) was 1 (5.6) n (%), the Nasal discomfort ([1]; Part 1 SAD pooled, n=18) was 0 n (%) and the Nausea ([1]; Part 1 SAD pooled, n=18) was 1 (5.6) n (%). For the same compound, the Nervous system disorders ([1]; Part 1 SAD pooled, n=18) was 1 (5.6) n (%), the “Participants with ≥1 TEAE” value ([1]; Part 1 SAD pooled, n=18) was 4 (22.2%) n (%) and 4 (22.2) n (%) and the “Participants with ≥1 TEAE leading to discontinuation of investigational product” value ([1]; Part 1 SAD pooled, n=18) was 0 n (%). For the same compound, the “Participants with ≥1 TEAE of grade 1 severity” value ([1]; Part 1 SAD pooled, n=18) was 4 (22.2) n (%), the “Participants with ≥1 TEAE of grade 2 severity” value ([1]; Part 1 SAD pooled, n=18) was 0 n (%) and the “Participants with ≥1 TEAE of grade 3 severity” value ([1]; Part 1 SAD pooled, n=18) was 0 n (%). For the same compound, the “Participants with ≥1 TESAE” value ([1]; Part 1 SAD pooled, n=18) was 0 n (%), the Photophobia ([1]; Part 1 SAD pooled, n=18) was 0 n (%) and the Post procedural erythema ([1]; Part 1 SAD pooled, n=18) was 0 n (%). For the same compound, the Post procedural inflammation ([1]; Part 1 SAD pooled, n=18) was 0 n (%), the Procedural pain ([1]; Part 1 SAD pooled, n=18) was 0 n (%) and the “Respiratory, thoracic and mediastinal disorders” value ([1]; Part 1 SAD pooled, n=18) was 1 (5.6) n (%). The “Sensation of foreign body” value ([1]; Part 1 SAD pooled, n=18) was 0 n (%), the Skin abrasion ([1]; Part 1 SAD pooled, n=18) was 0 n (%) and the “Skin and subcutaneous tissue disorders” value ([1]; Part 1 SAD pooled, n=18) was 0 n (%). The Suture rupture ([1]; Part 1 SAD pooled, n=18) was 0 n (%), the Ventricular tachycardia ([1]; Part 1 SAD pooled, n=18) was 1 (5.6) n (%) and the “Vessel puncture site haematoma” value ([1]; Part 1 SAD pooled, n=18) was 0 n (%). The Vision blurred ([1]; Part 1 SAD pooled, n=18) was 0 n (%), the Vomiting ([1]; Part 1 SAD pooled, n=18) was 1 (5.6) n (%) and the Wheezing ([1]; Part 1 SAD pooled, n=18) was 1 (5.6) n (%). For the same compound, the “Deaths, SAEs, AEs of CTCAE grade 3 or higher” value ([1]; Parts 1 and 2) was “No deaths, serious adverse events (SAEs) or AEs of CTCAE grade 3 or higher were reported”, the “Participants with a TEAE of nsVT during the study” value ([1]; Parts 1 and 2) was “Three” and the “clinical laboratory results, vital signs, physical examinations, ECGs, oxygen saturation” value ([1]; Parts 1 and 2) was “no clinically significant changes”. The “Overall safety and tolerability” value ([1]; both study parts) was “safe and well tolerated”, the “reduction of median AXIN2 mRNA levels” value ([2]; 15 and 20 mg cohorts) was 50%–60% and the “AXIN2 mRNA expression vs placebo-treated participants” value ([2]; all dose levels, after 14 consecutive days of dosing) was “significantly reduced from baseline”. For the same compound, the “Serum Wnt16 levels” value [3] was “reduced on study day 16 at the 15 and 20 mg AZD5055 dose levels”, the “mean terminal elimination half-life” value ([4]; after a single dose, across dose cohorts) was 10 to 11 h and the “median time to maximum plasma concentration (tmax)” value ([4]; oral, across dose cohorts) was 1 to 1.5 h. For the same compound, the “Dose proportionality (power-model approach)” value ([4]; single doses 7-40 mg) was “behaves dose-proportionally”, the “Dose proportionality of systemic exposure” value ([5]; after 14 consecutive days of once daily treatment, 5-20 mg) was “increased in a dose-proportional manner” and the mean terminal half-life ([5]; following repeated once daily dosing) was 12 to 17 h. The “AZD5055 dose excreted unchanged in urine” value ([5]; in vivo) was “Approximately 3%”, the mean renal clearance ([5]; in vivo) was 0.2 to 0.3 L/h and the “Steady state conditions in plasma reached” value ([5]; once daily dosing) was at most 5 doses. For the same compound, the accumulation ratio ([5]; once daily dosing) was at most 2.
